Laboratory results as given in paper PMC8518898 (Journal of Clinical Pharmacology, 2021).
Entries after “also recorded” stand apart in the source; their conditions may differ. Like-named read-outs stand apart in the source and are kept apart here. Marks after values point to notes of the source that are not given here.

How the values were obtained:
[1] = ref data on file; cited from earlier work
JAK2 = conditions: metabolites; ref data on file; cited from earlier work
JAK1 = conditions: ref data on file; cited from earlier work
[2] = ref data on file; cited from earlier work; remark: listed apart in the source
[3] = Phase 1 hepatic impairment study; type: in vivo, human; conditions: for MRAUCinf (ratio of metabolite to abrocitinib for AUCinf) / tmax / AUCinf / AUClast / Cmax / AUC(0-inf) / AUC(0-t): single 200-mg oral dose of abrocitinib; for MRAUCinf (ratio of metabolite to abrocitinib for AUCinf) / AUCinf / AUClast / Cmax / AUC(0-inf) / AUC(0-t): geometric mean (geometric %CV); for tmax: median (range); for AUC(0-inf): AUCinf; for AUC(0-t): AUClast
JAK3 = conditions: metabolites; ref data on file; cited from earlier work
[4] = test system: IFN‐α signaling (JAK1/TYK2 kinase dimer); test: In vitro whole blood inhibition of IFN-α signaling; type: cell-based; conditions: read-out: unbound IC50 (IC50,u) of IFN‐α signaling; IC50,u = IC50 × [fu / (blood/plasma ratio)]
[5] = single oral dose 200-mg abrocitinib/80 μg (500 nCi) [14C]; ref data on file; cited from earlier work
tyrosine kinase 2 (TYK2) = conditions: metabolites; ref data on file; cited from earlier work
[6] = target: IFN‐α signaling (JAK1/TYK2 kinase dimer); conditions: read-out: In vitro whole blood IFN‐α IC50, ref data on file; cited from earlier work
[7] = once daily 100 mg or 200 mg; cited from earlier work
[8] = Phase 1 hepatic impairment study; type: in vivo, human
Summary of the method: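 Single oral dose after an overnight fast, 8 subjects per hepatic function group. Adverse events, vital signs, physical exams, 12-lead ECGs and safety laboratory tests were assessed up to 72 h post-dose. Treatment-emergent events were scored for incidence, severity and causality. Clinically significant lab abnormalities or ongoing events were followed up by telephone or onsite visit at 28–35 days.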

[9] = cited from earlier work
[10] = ref data on file; cited from earlier work; remark: listed apart in the source
[11] = up to 800-mg single dose, repeated total daily doses up to 400 mg; cited from earlier work
[12] = mild hepatic impairment compared to normal hepatic function
[13] = mild hepatic impairment, plasma
[14] = moderate hepatic impairment compared to normal hepatic function
[15] = moderate hepatic impairment, plasma
[16] = normal hepatic function, plasma
[17] = human, plasma, po, 200 mg, mild hepatic impairment
[18] = human, plasma, po, 200 mg, moderate hepatic impairment
[19] = human, plasma, po, 200 mg, normal hepatic function

C[C@H](O)CS(=O)(=O)NC1CC(N(C)c2ncnc3[nH]ccc23)C1 (stereo partly drawn) [M2]
fraction unbound in plasma (fu) [1]: 0.71 | JAK1 enzyme kinase selectivity over JAK2 (JAK2): 49 fold | pharmacological activity of metabolite (JAK1): active metabolites | blood/plasma ratio [2]: 1.27 | unadjusted geometric mean ratio for MRAUCinf [3, 12]: 0.680 | MRAUCinf (ratio of metabolite to abrocitinib for AUCinf) ([3]; mild hepatic impairment): 0.15 (25) | tmax ([3]; mild hepatic impairment): 2.50 (1.00‐4.00) h | AUCinf [3, 13]: 1178 (22) ng • h/mL | AUClast [3, 13]: 1081 (25) ng • h/mL | Cmax [3, 13]: 139.9 (29) ng/mL | unadjusted geometric mean ratio for MRAUCinf [3, 14]: 0.655 | MRAUCinf (ratio of metabolite to abrocitinib for AUCinf) ([3]; moderate hepatic impairment): 0.15 (78) | tmax ([3]; moderate hepatic impairment): 2.00 (2.00‐4.00) h | AUCinf [3, 15]: 1309 (38) ng • h/mL | AUClast [3, 15]: 1192 (43) ng • h/mL | Cmax [3, 15]: 119.2 (43) ng/mL | MRAUCinf (ratio of metabolite to abrocitinib for AUCinf) ([3]; normal hepatic function): 0.22 (56) ^b | tmax ([3]; normal hepatic function): 2.00 (1.00‐3.00) h | AUCinf [3, 16]: 1519 (36) ^b ng • h/mL | AUClast [3, 16]: 1395 (35) ng • h/mL | Cmax [3, 16]: 253.1 (40) ng/mL | JAK1 enzyme kinase selectivity over JAK3 (JAK3): > 559 fold | IC50 [4]: 50.6 nM | share of circulating species [5]: 12% | JAK1 enzyme kinase selectivity over TYK2 (tyrosine kinase 2 (TYK2)): 68 fold | IC50 [6]: 90.5 nM

CN(c1ncnc2[nH]ccc12)C1CC(NS(=O)(=O)CCCO)C1 (stereo not drawn) [M1]
fraction unbound in plasma (fu) [1]: 0.63 | JAK1 enzyme kinase selectivity over JAK2 (JAK2): approximately 26 fold | pharmacological activity of metabolite (JAK1): active metabolites | blood/plasma ratio [2]: 1.13 | unadjusted geometric mean ratio for MRAUCinf [3, 12]: 0.239 | MRAUCinf (ratio of metabolite to abrocitinib for AUCinf) ([3]; mild hepatic impairment): 0.05 (54) | tmax ([3]; mild hepatic impairment): 1.50 (1.00‐4.00) h | AUCinf [3, 13]: 357.6 (49) ng • h/mL | AUClast [3, 13]: 338.1 (52) ng • h/mL | Cmax [3, 13]: 56.3 (54) ng/mL | unadjusted geometric mean ratio for MRAUCinf [3, 14]: 0.320 | MRAUCinf (ratio of metabolite to abrocitinib for AUCinf) ([3]; moderate hepatic impairment): 0.06 (111) | tmax ([3]; moderate hepatic impairment): 2.00 (1.00‐3.00) h | AUCinf [3, 15]: 552.7 (51) ng • h/mL | AUClast [3, 15]: 534.9 (52) ng • h/mL | Cmax [3, 15]: 68.9 (57) ng/mL | MRAUCinf (ratio of metabolite to abrocitinib for AUCinf) ([3]; normal hepatic function): 0.19 (100) | tmax ([3]; normal hepatic function): 2.00 (1.00‐3.00) h | AUCinf [3, 16]: 1120 (28) ng • h/mL | AUClast [3, 16]: 1102 (29) ng • h/mL | Cmax [3, 16]: 241.5 (50) ng/mL | JAK1 enzyme kinase selectivity over JAK3 (JAK3): > 230 fold | IC50 [4]: 165 nM | share of circulating species [5]: 11% | JAK1 enzyme kinase selectivity over TYK2 (tyrosine kinase 2 (TYK2)): ~74 fold | IC50 [6]: 296 nM

CCCS(=O)(=O)N[C@H]1C[C@@H](N(C)c2ncnc3[nH]ccc23)C1 [abrocitinib, N‐{cis‐3‐[Methyl(7H‐pyrrolo[2,3‐d]pyrimidin‐4‐yl)amino]cyclobutyl}propane‐1‐sulfo namide]
efficacy and tolerability in moderate to severe atopic dermatitis [7]: effective and well tolerated; also recorded: safe and efficacious | subjects with laboratory abnormality leukocyte esterase (≥1) ([8]; mild hepatic impairment): 4 subjects | subjects reporting diarrhea ([8]; mild hepatic impairment (25%)): 2 subjects | subjects reporting headache ([8]; mild hepatic impairment (25%)): 2 subjects | subjects with treatment-emergent adverse events ([8]; mild hepatic impairment (N = 8)): 3 subjects | subjects with laboratory abnormality leukocyte esterase (≥1) ([8]; moderate hepatic impairment): 5 subjects | subjects reporting adverse events ([8]; moderate hepatic impairment (N = 8)): No subjects | subjects with laboratory abnormality leukocyte esterase (≥1) ([8]; normal hepatic function): 1 subject | safety and tolerability ([8]; single 200-mg oral dose, all 3 hepatic function groups): generally safe and well tolerated | median tmax ([9]; healthy subjects, suspension, doses of 3 to 200 mg): < 1 h | increases in Cmax and AUCτ with increasing dose ([9]; multiple dose, total daily dose 30 mg up to 400 mg): greater than proportional | increases in AUCinf, dose proportionality ([9]; single doses 400 and 800 mg): greater than dose proportional | Cmax dose proportionality ([9]; single-dose range 3 to 800 mg): increased proportionally with dose | absolute oral bioavailability [10]: 60% | fraction absorbed [10]: 91% | AUC(0-inf) [3, 17]: 7450 ng·h/mL | AUC(0-inf) [3, 18]: 8600 ng·h/mL | AUC(0-inf) [3, 19]: 5590 ng·h/mL | AUC(0-t) [3, 17]: 7430 ng·h/mL | AUC(0-t) [3, 18]: 8550 ng·h/mL | AUC(0-t) [3, 19]: 5550 ng·h/mL | Cmax ([3]; human, plasma, po, 200 mg, Cmax, mild hepatic impairment): 1280 ng/mL | Cmax ([3]; human, plasma, po, 200 mg, Cmax, moderate hepatic impairment): 1430 ng/mL | Cmax ([3]; human, plasma, po, 200 mg, Cmax, normal hepatic function): 1350 ng/mL | tmax ([3]; human, plasma, po, 200 mg, tmax, mild hepatic impairment): 2 h | tmax ([3]; human, plasma, po, 200 mg, tmax, moderate hepatic impairment): 1 h | tmax ([3]; human, plasma, po, 200 mg, tmax, normal hepatic function): 2 h | increase in AUCinf [3, 12]: ≈ 33.3% | effect of hepatic impairment on PK and safety ([3]; mild or moderate hepatic impairment): no clinically relevant effect | increase in AUCinf [3, 14]: ~54.0% | safety and tolerability of higher doses [11]: safe and well tolerated | share of circulating species [5]: 26%
